Measured values as given in ChEMBL document CHEMBL1139690, “Comparison between two classes of selective EP(3) antagonists and their biological activities” (Bioorg Med Chem Lett, 2006).

Tested on: not listed separately
Assay: Half life in Sprague-Dawley rat at 10 mg/kg, po and 5 mg/kg, iv
Format: ADME, organism-based
Details: in vivo
In the case of `Cc1ccc(OCc2ccccc2)c(C/C=C/c2ccccc2/C=C/C(=O)O)c1`, the half-life is reported as 2 h.
`Cc1ccc(OCc2ccccc2)c(/C=C/Cc2ccccc2/C=C/C(=O)O)c1` showed a half-life of 2 h.

Target: Prostaglandin E2 receptor EP2 subtype (Homo sapiens, UniProt P43116)
Sequence (P43116 whole entry): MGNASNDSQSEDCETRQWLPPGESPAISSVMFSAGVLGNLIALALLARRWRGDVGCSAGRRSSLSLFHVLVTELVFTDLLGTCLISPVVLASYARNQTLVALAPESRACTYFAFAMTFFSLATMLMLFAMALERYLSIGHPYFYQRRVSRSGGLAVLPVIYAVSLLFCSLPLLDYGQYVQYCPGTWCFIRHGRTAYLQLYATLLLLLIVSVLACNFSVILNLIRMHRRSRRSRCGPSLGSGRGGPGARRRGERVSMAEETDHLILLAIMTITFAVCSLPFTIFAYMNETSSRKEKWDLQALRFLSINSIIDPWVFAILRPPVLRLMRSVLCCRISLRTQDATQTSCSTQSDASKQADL
Assay: Binding affinity to EP2 receptor
Details: not given
With `Cc1ccc(OCc2ccccc2)c(C/C=C/c2ccccc2/C=C/C(=O)O)c1` the Ki was 860 nM (antagonist).
For `Cc1ccc(OCc2ccccc2)c(/C=C/Cc2ccccc2/C=C/C(=O)O)c1`, the Ki was 860 nM (antagonist).

Tested on: not listed separately
Assay: Bioavailability in Sprague-Dawley rat at 10 mg/kg, po and 5 mg/kg, iv
Format: ADME, organism-based
Details: in vivo
With `Cc1ccc(OCc2ccccc2)c(C/C=C/c2ccccc2/C=C/C(=O)O)c1` the bioavailability was 97%.
For `Cc1ccc(OCc2ccccc2)c(/C=C/Cc2ccccc2/C=C/C(=O)O)c1`, the bioavailability was 97%.

Target: T1, Prostaglandin D2 receptor (Homo sapiens, UniProt Q13258)
T1 sequence (Q13258 whole entry): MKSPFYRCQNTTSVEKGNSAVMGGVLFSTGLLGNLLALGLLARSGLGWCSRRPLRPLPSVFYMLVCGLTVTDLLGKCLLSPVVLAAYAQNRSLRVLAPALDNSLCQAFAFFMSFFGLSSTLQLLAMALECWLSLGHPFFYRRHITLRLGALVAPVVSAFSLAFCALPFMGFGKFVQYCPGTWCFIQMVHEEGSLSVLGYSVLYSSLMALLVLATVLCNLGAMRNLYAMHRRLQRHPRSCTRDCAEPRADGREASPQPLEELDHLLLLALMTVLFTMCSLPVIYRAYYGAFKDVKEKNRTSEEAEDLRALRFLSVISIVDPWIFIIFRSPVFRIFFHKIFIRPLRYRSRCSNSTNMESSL
Assay: Binding affinity to DP receptor
Details: not given
With `Cc1ccc(OCc2ccccc2)c(C/C=C/c2ccccc2/C=C/C(=O)O)c1` the Ki was greater than 500 nM.
Molecule `Cc1ccc(OCc2ccccc2)c(/C=C/Cc2ccccc2/C=C/C(=O)O)c1` has a Ki greater than 500 nM.

Target: T2, Thromboxane A2 receptor (Homo sapiens, UniProt P21731)
T2 sequence (P21731 whole entry): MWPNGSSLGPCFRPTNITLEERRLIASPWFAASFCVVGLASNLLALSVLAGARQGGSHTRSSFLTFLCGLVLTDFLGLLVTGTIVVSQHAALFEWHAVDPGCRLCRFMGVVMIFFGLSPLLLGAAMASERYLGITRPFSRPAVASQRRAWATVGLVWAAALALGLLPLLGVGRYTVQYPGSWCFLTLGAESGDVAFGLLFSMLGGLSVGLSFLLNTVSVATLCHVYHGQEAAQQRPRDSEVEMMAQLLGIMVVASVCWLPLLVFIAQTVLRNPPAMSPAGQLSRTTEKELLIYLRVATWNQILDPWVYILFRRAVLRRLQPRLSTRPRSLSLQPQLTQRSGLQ
Assay: Binding affinity to TP receptor
Details: not given
For `Cc1ccc(OCc2ccccc2)c(C/C=C/c2ccccc2/C=C/C(=O)O)c1`, the Ki was greater than 500 nM.
Work on `Cc1ccc(OCc2ccccc2)c(/C=C/Cc2ccccc2/C=C/C(=O)O)c1` yielded a Ki greater than 500 nM.

Target: Prostaglandin F2-alpha receptor (Homo sapiens, UniProt P43088)
Sequence (P43088 whole entry): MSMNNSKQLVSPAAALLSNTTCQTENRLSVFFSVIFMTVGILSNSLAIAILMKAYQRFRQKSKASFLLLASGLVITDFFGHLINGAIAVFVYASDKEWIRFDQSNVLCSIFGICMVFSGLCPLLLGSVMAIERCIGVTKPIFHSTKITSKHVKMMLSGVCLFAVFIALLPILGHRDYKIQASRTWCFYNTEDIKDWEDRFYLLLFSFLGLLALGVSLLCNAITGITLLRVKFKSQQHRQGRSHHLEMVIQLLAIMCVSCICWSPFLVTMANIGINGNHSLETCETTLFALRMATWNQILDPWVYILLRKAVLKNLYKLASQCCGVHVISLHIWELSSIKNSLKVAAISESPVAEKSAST
Assay: Binding affinity to FP receptor
Details: not given
With `Cc1ccc(OCc2ccccc2)c(C/C=C/c2ccccc2/C=C/C(=O)O)c1` the Ki was greater than 500 nM.
With `Cc1ccc(OCc2ccccc2)c(/C=C/Cc2ccccc2/C=C/C(=O)O)c1` the Ki was greater than 500 nM.

Target: T3, Prostaglandin E2 receptor EP1 subtype (Homo sapiens, UniProt P34995)
T3 sequence (P34995 whole entry): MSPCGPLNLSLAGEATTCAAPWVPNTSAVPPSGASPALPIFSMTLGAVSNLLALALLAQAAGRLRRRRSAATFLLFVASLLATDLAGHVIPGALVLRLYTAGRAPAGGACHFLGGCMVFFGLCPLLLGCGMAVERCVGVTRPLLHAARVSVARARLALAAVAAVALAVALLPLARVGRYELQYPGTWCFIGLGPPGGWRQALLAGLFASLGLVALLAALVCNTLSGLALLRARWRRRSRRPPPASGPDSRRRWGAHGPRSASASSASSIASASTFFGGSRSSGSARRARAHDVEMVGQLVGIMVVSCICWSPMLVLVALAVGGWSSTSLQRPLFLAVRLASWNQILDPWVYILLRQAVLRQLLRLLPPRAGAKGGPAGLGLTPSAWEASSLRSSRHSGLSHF
Assay: Binding affinity to EP1 receptor
Details: not given
`Cc1ccc(OCc2ccccc2)c(C/C=C/c2ccccc2/C=C/C(=O)O)c1` showed a Ki of 19000 nM.
For `Cc1ccc(OCc2ccccc2)c(/C=C/Cc2ccccc2/C=C/C(=O)O)c1`, the Ki was 19000 nM.

Tested on: not listed separately
Assay: Cmax in Sprague-Dawley rat at 10 mg/kg, po and 5 mg/kg, iv after 30 mins
Format: ADME, organism-based
Details: in vivo
In the case of `Cc1ccc(OCc2ccccc2)c(C/C=C/c2ccccc2/C=C/C(=O)O)c1`, the Cmax is reported as 22 µM.
With `Cc1ccc(OCc2ccccc2)c(/C=C/Cc2ccccc2/C=C/C(=O)O)c1` the Cmax was 22 µM.

Tested on: not listed separately
Assay: Clearance in Sprague-Dawley rat at 10 mg/kg, po and 5 mg/kg, iv
Format: ADME, organism-based
Details: in vivo
With `Cc1ccc(OCc2ccccc2)c(C/C=C/c2ccccc2/C=C/C(=O)O)c1` the clearance was 10 mL/min.
With `Cc1ccc(OCc2ccccc2)c(/C=C/Cc2ccccc2/C=C/C(=O)O)c1` the clearance was 10 mL/min.

Target: Prostacyclin receptor (Homo sapiens, UniProt P43119)
Sequence (P43119 whole entry): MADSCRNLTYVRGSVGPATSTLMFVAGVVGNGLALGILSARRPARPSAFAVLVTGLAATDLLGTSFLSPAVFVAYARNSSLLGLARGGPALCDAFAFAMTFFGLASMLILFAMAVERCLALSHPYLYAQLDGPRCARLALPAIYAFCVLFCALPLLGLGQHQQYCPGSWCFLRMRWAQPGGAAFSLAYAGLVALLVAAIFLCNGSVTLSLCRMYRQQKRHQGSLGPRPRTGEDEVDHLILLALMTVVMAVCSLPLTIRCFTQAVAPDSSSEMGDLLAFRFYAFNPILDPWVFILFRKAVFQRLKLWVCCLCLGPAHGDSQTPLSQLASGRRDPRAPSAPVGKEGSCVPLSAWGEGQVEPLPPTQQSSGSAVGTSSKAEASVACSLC
Assay: Binding affinity to IP receptor
Details: not given
For `Cc1ccc(OCc2ccccc2)c(C/C=C/c2ccccc2/C=C/C(=O)O)c1`, the Ki was greater than 500 nM.
Molecule `Cc1ccc(OCc2ccccc2)c(/C=C/Cc2ccccc2/C=C/C(=O)O)c1` has a Ki greater than 500 nM.

Target: T4, Prostaglandin E2 receptor EP3 subtype (Homo sapiens, UniProt P43115)
T4 sequence (P43115 whole entry): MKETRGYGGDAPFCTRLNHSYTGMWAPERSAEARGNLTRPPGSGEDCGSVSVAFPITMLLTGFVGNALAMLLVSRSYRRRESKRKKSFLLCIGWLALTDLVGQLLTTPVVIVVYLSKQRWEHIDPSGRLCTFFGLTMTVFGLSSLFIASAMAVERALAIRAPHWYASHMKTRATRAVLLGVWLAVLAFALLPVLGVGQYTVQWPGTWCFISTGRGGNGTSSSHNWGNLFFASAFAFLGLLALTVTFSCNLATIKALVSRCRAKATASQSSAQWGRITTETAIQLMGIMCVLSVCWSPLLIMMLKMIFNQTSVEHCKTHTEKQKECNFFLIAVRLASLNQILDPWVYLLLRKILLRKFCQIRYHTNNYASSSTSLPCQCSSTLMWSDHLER
Assay: Binding affinity to EP3 receptor
Details: not given
In the case of `Cc1ccc(OCc2ccccc2)c(C/C=C/c2ccccc2/C=C/C(=O)O)c1`, the Ki is reported as 9 nM (antagonist).
In the case of `Cc1ccc(OCc2ccccc2)c(/C=C/Cc2ccccc2/C=C/C(=O)O)c1`, the Ki is reported as 9 nM (antagonist).

Target: Prostaglandin E2 receptor EP4 subtype (Homo sapiens, UniProt P35408)
Sequence (P35408 whole entry): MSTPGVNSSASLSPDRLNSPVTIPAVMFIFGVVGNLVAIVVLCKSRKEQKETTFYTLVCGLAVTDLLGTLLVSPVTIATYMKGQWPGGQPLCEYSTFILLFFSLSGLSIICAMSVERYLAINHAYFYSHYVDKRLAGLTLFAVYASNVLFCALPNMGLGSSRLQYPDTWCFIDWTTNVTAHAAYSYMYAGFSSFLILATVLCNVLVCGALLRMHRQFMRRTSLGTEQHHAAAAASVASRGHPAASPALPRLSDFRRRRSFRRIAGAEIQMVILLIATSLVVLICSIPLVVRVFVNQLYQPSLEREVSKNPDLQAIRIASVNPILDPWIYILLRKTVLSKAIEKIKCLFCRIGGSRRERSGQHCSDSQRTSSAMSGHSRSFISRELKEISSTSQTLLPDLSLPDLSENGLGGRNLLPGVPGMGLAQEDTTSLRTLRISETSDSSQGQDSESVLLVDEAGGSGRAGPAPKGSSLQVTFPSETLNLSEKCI
Assay: Binding affinity to EP4 receptor
Details: not given
For `Cc1ccc(OCc2ccccc2)c(C/C=C/c2ccccc2/C=C/C(=O)O)c1`, the Ki was 2000 nM (antagonist).
With `Cc1ccc(OCc2ccccc2)c(/C=C/Cc2ccccc2/C=C/C(=O)O)c1` the Ki was 2000 nM (antagonist).

Tested on: not listed separately
Assay: Stability in rat hepatocytes after 3 hrs
Format: ADME, cell-based, Hepatocyte
Details: read-out: Stability
Procedure, shortened: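 Incubation with rat hepatocytes for 3 h; percentage of parent compound recovered intact.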
With `Cc1ccc(OCc2ccccc2)c(C/C=C/c2ccccc2/C=C/C(=O)O)c1` the remaining at 3 h was 8%.
With `Cc1ccc(OCc2ccccc2)c(/C=C/Cc2ccccc2/C=C/C(=O)O)c1` the remaining at 3 h was 8%.

Tested on: Rattus norvegicus
Assay: Effect on carrageenan-induced paw hyperalgesia in po dosed rat
Format: functional
Details: not given
For `Cc1ccc(OCc2ccccc2)c(C/C=C/c2ccccc2/C=C/C(=O)O)c1`, the ED50 was 20 mg/kg.
Work on `Cc1ccc(OCc2ccccc2)c(/C=C/Cc2ccccc2/C=C/C(=O)O)c1` yielded an ED50 of 20 mg/kg.

Target: T5, Prostaglandin E2 receptor EP3 subtype (Homo sapiens) (UniProt P43115)
T5 sequence (whole entry): T4 sequence (P43115 whole entry)
Assay: Antagonistic activity at EP3 receptor assessed as inhibition of cAMP production in HEK EBNA cells
Format: functional, cell-based
Details: HEK293-EBNA, filed as antagonist
With `Cc1ccc(OCc2ccccc2)c(C/C=C/c2ccccc2/C=C/C(=O)O)c1` the Kb was 32 nM.
`Cc1ccc(OCc2ccccc2)c(/C=C/Cc2ccccc2/C=C/C(=O)O)c1` showed a Kb of 32 nM.

Tested on: Rattus norvegicus
Assay: Concentration in carrageenan-induced hyperalgesic rat at 10 mg/kg, po, 1 hr postdose
Format: functional
Details: not given
Procedure, shortened: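 Young 100 g rats from the hyperalgesia model given 10 mg/kg po in 0.5% methocel as sodium salts; plasma concentration measured 1 h post-dosing, at the time hyperalgesia was assessed.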
`Cc1ccc(OCc2ccccc2)c(C/C=C/c2ccccc2/C=C/C(=O)O)c1` gave an Activity of 0.24 µM.
Molecule `Cc1ccc(OCc2ccccc2)c(/C=C/Cc2ccccc2/C=C/C(=O)O)c1` has an Activity of 1.2 µM.

Tested on: Rattus norvegicus
Assay: Antiinflammatory activity against carrageenan-induced paw edema in po dosed rat
Format: functional
Details: not given
Molecule `Cc1ccc(OCc2ccccc2)c(C/C=C/c2ccccc2/C=C/C(=O)O)c1` has an ED50 of 0.9 mg/kg.
`Cc1ccc(OCc2ccccc2)c(/C=C/Cc2ccccc2/C=C/C(=O)O)c1` showed an ED50 of 0.9 mg/kg.
